ChEMBL document CHEMBL1137637, “Quinuclidine derivatives as potential antiparasitics” (Antimicrob Agents Chemother, 2007)
Converted amounts (≈) assume the structure as drawn.

What was measured:
[1] = target: T1, Farnesyltransferase, putative (Leishmania major, UniProt Q4Q5W4); experiment: Inhibition of Leishmania major recombinant squalene synthase expressed in Escherichia coli by liquid scintillation counter
T1 sequence (Q4Q5W4 whole entry): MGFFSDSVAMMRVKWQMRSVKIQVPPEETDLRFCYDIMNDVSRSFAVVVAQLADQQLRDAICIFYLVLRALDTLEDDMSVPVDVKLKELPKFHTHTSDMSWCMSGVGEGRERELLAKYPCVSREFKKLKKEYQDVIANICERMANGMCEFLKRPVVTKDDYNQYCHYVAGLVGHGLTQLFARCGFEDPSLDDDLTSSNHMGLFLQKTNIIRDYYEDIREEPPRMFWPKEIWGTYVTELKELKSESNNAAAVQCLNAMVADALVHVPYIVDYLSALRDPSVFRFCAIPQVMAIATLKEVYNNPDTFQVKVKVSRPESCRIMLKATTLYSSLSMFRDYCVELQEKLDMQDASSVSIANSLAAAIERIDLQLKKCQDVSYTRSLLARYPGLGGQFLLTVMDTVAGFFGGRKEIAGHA
Procedure, shortened: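 Soluble E. coli extract expressing L. major SQS truncated by 16 N-terminal and 40 C-terminal residues. Buffer: 50 mM phosphate pH 7.4, 20 mM MgCl2, 5 mM CHAPS, 1% Tween 80, 10 mM DTT, BSA, 0.25 mM NADPH, and a glucose-6-phosphate/G6PDH regenerating system. Substrate 0.5 μM radiolabelled farnesyl pyrophosphate. Squalene band counted by scintillation. IC50 from hyperbolic plot of five concentrations in duplicate, usually run twice.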

Plasmodium falciparum = experiment: Antiplasmodial activity after 48 hrs against chloroquine and pyrimethamine-resistant Plasmodium falciparum K1 in human erythrocytes by [3H]hypoxanthine uptake; type: functional, organism-based
Procedure, shortened: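 P. falciparum K1 in human red cells in RPMI 1640 with 5% Albumax, exposed to serial drug dilutions. Incubated 48 h at 37°C under reduced oxygen, then 0.5 μCi [³H]hypoxanthine per well for 24 h more. Cells harvested onto glass-fibre filters and counted by scintillation. Result expressed as % of untreated control, with IC50 from sigmoidal curve. Duplicate, plus an independent repeat for actives.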

L6 = experiment: Cytotoxicity against rat L6 cells after 72 hrs by resazurin assay; type: cell-based; details: L6, 72 h
Procedure, shortened: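 L-6 cells seeded at 4 × 10⁴ cells/ml in RPMI 1640 with 10% FBS and 2 mM L-glutamine. After 24 h, medium replaced with serial drug dilution and incubated for 72 h at 37°C in 5% CO2. Resazurin added for 2–4 h, fluorescence read at ex 536/em 588 nm. IC50 from sigmoidal curve. Duplicate, with an independent repeat for actives.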

Leishmania amazonensis [2] = experiment: Inhibition of sterol biosynthesis in Leishmania mexicana amazonensis promastigotes assessed as reduction in endogenous episterol level at 10 uM after 96 hrs by gas-liquid chromatography; type: functional; parameters: scale not given: the % may be the effect or the level left
Procedure, shortened: (§1)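 L. mexicana promastigotes exposed to compound for 96 h. Total lipids extracted and neutral sterols separated from polar lipids by silicic acid column chromatography. Sterols analysed by TLC and by quantitative capillary gas-liquid chromatography with mass spectrometry. Composition expressed as mass % of free sterols, compared with untreated control.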

Leishmania donovani = experiment: Antileishmanial activity against Leishmania donovani MHOM/ET/67/L82 axenic amastigotes after 72 hrs by resazurin assay; type: functional, organism-based; details: MHOM/ET/67/L82, 72 h
Procedure, shortened: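 L. donovani MHOM/ET/67/L82 amastigotes grown axenically at 37°C in synthetic minimal medium at pH 5.4 with 10% heat-inactivated FBS under 5% CO2. 1 × 10⁵ amastigotes per well with seven threefold dilutions, 30 to 0.041 μg/ml. After 72 h, resazurin added for 2–4 h more. Fluorescence read at ex 536/em 588 nm. IC50 taken from sigmoidal curve. Run in duplicate, with an independent repeat for actives.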

Leishmania amazonensis [3] = experiment: Inhibition of sterol biosynthesis in Leishmania mexicana amazonensis promastigotes assessed as reduction in endogenous cholesta-7,24-dien-3beta-ol level at 10 uM after 96 hrs by gas-liquid chromatography; type: functional; parameters: scale not given: the % may be the effect or the level left; procedure, shortened: as §1
Trypanosoma cruzi = experiment: Antitrypanosomal activity against trypomastigotes of Trypanosoma cruzi Tulahuen C2C4 containing lacZ gene in rat L6 cells after 4 days by chlorophenol red-beta-D-galactopyranoside/Nonidet assay; type: functional, organism-based; details: Tulahuen C2C4, L6, 96 h
Procedure, shortened: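 L-6 rat myoblasts seeded at 2,000 cells/well in RPMI 1640 with 10% FBS and 2 mM L-glutamine. After 24 h, 5,000 T. cruzi Tulahuen C2C4 lacZ trypomastigotes added with serial drug dilution. Incubated at 37°C in 5% CO2 for 4 days. CPRG/Nonidet substrate added and colour read at 540 nm after 2–4 h. IC50 from sigmoidal curve. Duplicate determinations.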

Leishmania amazonensis [4] = experiment: Inhibition of sterol biosynthesis in Leishmania mexicana amazonensis promastigotes assessed as reduction in endogenous 5-dehydro episterol level at 10 uM after 96 hrs by gas-liquid chromatography; type: functional; parameters: scale not given: the % may be the effect or the level left; procedure, shortened: as §1
[5] = test system: Trypanosoma brucei rhodesiense; experiment: Trypanocidal activity against Trypanosoma brucei rhodesiense STIB 900 bloodstream form after 72 hrs by resazurin assay; type: functional, organism-based; details: STIB 900, 72 h
Procedure, shortened: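 T. b. rhodesiense STIB 900 bloodstream forms in MEM with 2-mercaptoethanol and 15% heat-inactivated horse serum, with serial drug dilutions. Incubated 72 h at 37°C in 5% CO2. Resazurin added for 2–4 h more, fluorescence read at ex 536/em 588 nm. IC50 from sigmoidal curve. Duplicate, with an independent repeat for actives.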

Leishmania amazonensis [6] = experiment: Inhibition of sterol biosynthesis in Leishmania mexicana amazonensis promastigotes assessed as reduction in exogenous cholesterol level at 10 uM after 96 hrs by gas-liquid chromatography; type: functional; parameters: scale not given: the % may be the effect or the level left; procedure, shortened: as §1
Leishmania amazonensis [7] = experiment: Antileishmanial activity against Leishmania mexicana amazonensis promastigotes by trypan blue exclusion method; type: functional, organism-based
Procedure, shortened: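 L. mexicana amazonensis promastigotes cultured in liver infusion-tryptose medium with lactalbumin and 10% FCS at 26°C, unagitated. Cultures started at 2 × 10⁶ cells/ml and drug added at 0.5–1 × 10⁷ cells/ml. Density counted by electronic particle counter and hemocytometer. Viability by trypan blue exclusion. Triplicate growth experiments.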

Leishmania amazonensis [8] = experiment: Inhibition of sterol biosynthesis in Leishmania mexicana amazonensis promastigotes assessed as reduction in endogenous cholesta-5,7,24-trien-3beta-ol level at 10 uM after 96 hrs by gas-liquid chromatography; type: functional; parameters: scale not given: the % may be the effect or the level left; procedure, shortened: as §1
Leishmania amazonensis [9] = experiment: Inhibition of sterol biosynthesis in Leishmania mexicana amazonensis promastigotes assessed as reduction in endogenous 5-dehydro episterol level at 1 uM after 96 hrs by gas-liquid chromatography; type: functional; parameters: scale not given: the % may be the effect or the level left; procedure, shortened: as §1
Leishmania amazonensis [10] = experiment: Inhibition of sterol biosynthesis in Leishmania mexicana amazonensis promastigotes assessed as reduction in exogenous cholesterol level at 3 uM after 96 hrs by gas-liquid chromatography; type: functional; parameters: scale not given: the % may be the effect or the level left; procedure, shortened: as §1
Leishmania amazonensis [11] = experiment: Inhibition of sterol biosynthesis in Leishmania mexicana amazonensis promastigotes assessed as reduction in endogenous episterol level at 3 uM after 96 hrs by gas-liquid chromatography; type: functional; parameters: scale not given: the % may be the effect or the level left; procedure, shortened: as §1
Leishmania amazonensis [12] = experiment: Inhibition of sterol biosynthesis in Leishmania mexicana amazonensis promastigotes assessed as reduction in exogenous cholesterol level at 1 uM after 96 hrs by gas-liquid chromatography; type: functional; parameters: scale not given: the % may be the effect or the level left; procedure, shortened: as §1
Leishmania amazonensis [13] = experiment: Inhibition of sterol biosynthesis in Leishmania mexicana amazonensis promastigotes assessed as reduction in endogenous 5-dehydro episterol level at 3 uM after 96 hrs by gas-liquid chromatography; type: functional; parameters: scale not given: the % may be the effect or the level left; procedure, shortened: as §1
Leishmania amazonensis [14] = experiment: Inhibition of sterol biosynthesis in Leishmania mexicana amazonensis promastigotes assessed as reduction in endogenous episterol level at 1 uM after 96 hrs by gas-liquid chromatography; type: functional; parameters: scale not given: the % may be the effect or the level left; procedure, shortened: as §1
Squalene synthase = target: T2, Squalene synthase (Homo sapiens, UniProt P37268); experiment: Inhibition of human recombinant squalene synthase expressed in Escherichia coli BL21(DE3 pLysS) up to 1 uM by liquid scintillation counter
T2 sequence (P37268 whole entry): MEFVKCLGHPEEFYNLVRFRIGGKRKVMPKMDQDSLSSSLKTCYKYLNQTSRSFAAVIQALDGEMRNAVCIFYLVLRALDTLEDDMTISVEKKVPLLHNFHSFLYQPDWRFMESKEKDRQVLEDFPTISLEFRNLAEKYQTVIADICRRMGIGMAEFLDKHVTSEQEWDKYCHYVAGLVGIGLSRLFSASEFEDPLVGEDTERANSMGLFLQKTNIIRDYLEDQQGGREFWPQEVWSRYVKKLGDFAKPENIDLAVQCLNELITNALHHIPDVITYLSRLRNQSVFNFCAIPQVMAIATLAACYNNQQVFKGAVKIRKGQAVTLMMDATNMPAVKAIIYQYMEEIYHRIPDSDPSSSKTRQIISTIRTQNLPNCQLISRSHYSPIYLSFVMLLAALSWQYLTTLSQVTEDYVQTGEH
Procedure, shortened: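 Human SQS in extracts of E. coli BL21(DE3 pLysS) carrying pHSS16, assayed under the same conditions as the L. major enzyme. Buffer: phosphate pH 7.4, MgCl2, CHAPS, Tween 80, DTT, BSA, and NADPH with a regenerating system. Substrate 0.5 μM radiolabelled farnesyl pyrophosphate. Squalene band radioactivity counted by scintillation.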

Structure (SMILES)	IC50 [1]	IC50 (Plasmodium falciparum)	IC50 (L6)	Activity (Leishmania amazonensis [2])	IC50 (Leishmania donovani)	Activity (Leishmania amazonensis [3])	IC50 (Trypanosoma cruzi)	Activity (Leishmania amazonensis [4])	IC50 [5]	Activity (Leishmania amazonensis [6])	MIC (Leishmania amazonensis [7])	Activity (Leishmania amazonensis [8])	IC50 (Leishmania amazonensis [7])	Activity (Leishmania amazonensis [9])	Activity (Leishmania amazonensis [10])	Activity (Leishmania amazonensis [11])	Activity (Leishmania amazonensis [12])	Activity (Leishmania amazonensis [13])	Activity (Leishmania amazonensis [14])	IC50 (Squalene synthase)
OC[C@@H]1CC2CCN1C[C@@H]2C#Cc1cnc2ccccc2c1 (stereo partly drawn)	> 1000 nM	1.7 µM	169 µM	13.7%	80 µM	12.3%	19.1 µM	40.6%	7.1 µM	27.5%	> 10 µM	5.9%	–	–	–	–	–	–	–	–
CCOC(=O)Cc1ccc(C#C[C@H]2CN3CCC2C[C@H]3CO)cc1 (stereo partly drawn)	> 1000 nM	5 µM	155 µM	10.8%	> 92 µM	11.8%	50 µM	41.5%	64.7 µM	25.2%	–	10.7%	> 10 µM	–	–	–	–	–	–	–
C1=C(c2cc3ccccc3s2)C2CCN1CC2	> 1000 nM	12 µM	146 µM	–	1.2 µM	–	64.2 µM	–	5.6 µM	–	10 µM (≈ 2.41 µg/mL)	–	–	28.6%	62.3%	22.2%	47.9%	15.5%	24.5%	–
OC[C@H]1CC2CCN1C[C@@H]2C#Cc1ccccc1 (stereo partly drawn)	> 1000 nM	6.5 µM	166 µM	11.8%	> 124 µM	2.7%	25.6 µM	69.6%	14.5 µM	13.1%	10 µM (≈ 2.41 µg/mL)	2.8%	–	–	–	–	–	–	–	–
OC[C@@H]1CC2CCN1C[C@@H]2C#Cc1ccccc1 (stereo partly drawn)	> 1000 nM	3.3 µM	74.5 µM	13.2%	> 124 µM	3.9%	8.2 µM	63%	12.8 µM	17.9%	> 10 µM	2%	–	–	–	–	–	–	–	–
C(=C1\CN2CCC1CC2)/c1ccc(C2OCCO2)cc1	> 1000 nM	10 µM	239 µM	–	77.7 µM	–	30.2 µM	57.9%	10.3 µM	42.1%	10 µM (≈ 2.71 µg/mL)	–	–	–	–	–	–	–	–	Not Active
CCOC(=O)c1ccc(C2=CN3CCC2CC3)cc1	180 nM	11.6 µM	265 µM	–	1 µM	–	16 µM	–	35.1 µM	–	1 µM (≈ 0.257 µg/mL)	–	–	36.3%	73.4%	13.2%	52.2%	13.4%	11.5%	–
CCOC(=O)Cc1ccc(C#C[C@H]2CN3CCC2C[C@@H]3CO)cc1 (stereo partly drawn)	> 1000 nM	5.2 µM	156 µM	8.4%	14.6 µM	3.3%	22.9 µM	73.4%	32.3 µM	14.6%	> 10 µM	3.6%	–	–	–	–	–	–	–	–
CCOC(=O)c1ccc(C#C[C@H]2CN3CCC2C[C@H]3CO)cc1 (stereo partly drawn)	> 1000 nM	0.6 µM	37.6 µM	4.1%	10.2 µM	3.3%	19.4 µM	50.3%	1.7 µM	18.7%	> 10 µM	23.6%	–	–	–	–	–	–	–	–
